This note sets out measurements from ChEMBL document CHEMBL4000143, “Proof of concept study for designed multiple ligands targeting the dopamine D2, serotonin 5-HT2A, and muscarinic M1 acetylcholine receptors” (J Med Chem, 2015).

Broadly, the Kb is the equilibrium dissociation constant of an antagonist, usually derived from a functional assay. As usually defined, the pKb is the Kb on a negative log10 scale, so that one unit is a factor of ten. A word on the Ki: it is a dissociation constant, usually derived from enzyme kinetics or from competition with a known ligand. Usually Emax stands for the greatest response seen or fitted, relative to the assay's reference. The term EC50 denotes the midpoint of the concentration-response curve.

For experiment [1], the target named is T1, D(2) dopamine receptor (Homo sapiens, UniProt P14416). In words: Antagonist activity at human dopamine D2L receptor expressed in F1pIn CHO cells assessed as inhibition of ERK1/2 phosphorylation incubated for 5 mins by AlphaScreen assay. It counts as cell-based. The method, boiled down:
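Functional affinity (KB) from interaction studies against varying dopamine concentrations, read out as pERK1/2 levels in D2L-FlpIn CHO cells. Data fitted by Gaddum–Schild analysis. Mean of three to four experiments, each run in duplicate.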

The target in experiment [2] is Muscarinic acetylcholine receptor M1 (Homo sapiens) (UniProt P11229). Put plainly: Agonist activity at human mAChR1 receptor expressed in F1pIn CHO cells assessed as induction of intracellular calcium mobilization.
Muscarinic acetylcholine receptor M1 (Homo sapiens), sequence (P11229 whole entry, looked up): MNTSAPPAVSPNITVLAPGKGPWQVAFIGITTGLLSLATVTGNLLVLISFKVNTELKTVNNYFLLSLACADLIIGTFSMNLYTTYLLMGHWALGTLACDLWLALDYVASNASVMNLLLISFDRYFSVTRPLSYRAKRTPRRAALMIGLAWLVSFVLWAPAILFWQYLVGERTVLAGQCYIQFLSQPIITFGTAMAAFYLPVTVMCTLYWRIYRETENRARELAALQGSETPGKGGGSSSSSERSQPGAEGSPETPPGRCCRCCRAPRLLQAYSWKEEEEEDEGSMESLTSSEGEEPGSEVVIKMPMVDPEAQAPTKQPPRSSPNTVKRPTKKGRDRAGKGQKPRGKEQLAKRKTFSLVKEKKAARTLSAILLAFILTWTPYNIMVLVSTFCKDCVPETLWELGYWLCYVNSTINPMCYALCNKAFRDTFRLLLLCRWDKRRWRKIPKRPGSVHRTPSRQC
Experiment [3] has as its target T2, 5-hydroxytryptamine receptor 2A (Homo sapiens, UniProt P28223). Put plainly: Displacement of [3H]ketanserin from human 5-HT2A receptor expressed in F1pIn CHO cell membranes after 1 hr by scintillation counting method. The method, boiled down:
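Binding in 5-HT2A-FlpIn CHO cell membranes with [3H]ketanserin as radioligand. Mean of three to four experiments, each run in duplicate.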
(In a radioligand displacement assay an active substance lowers the binding of a labelled ligand.)

The target of experiment [4] is T1, D(2) dopamine receptor. Put plainly: Antagonist activity at human dopamine D2L receptor expressed in F1pIn CHO cells assessed as inhibition of ERK1/2 phosphorylation by time-course assay. The class given is cell-based.
The target of experiment [5] is T2, 5-hydroxytryptamine receptor 2A. In words: Antagonist activity at human 5-HT2A receptor expressed in F1pIn CHO cells assessed as inhibition of serotonin-induced myo-inositol 1 phosphate accumulation after 1 hr by HTRF assay. The class given is functional, cell-based. The method, boiled down:
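Functional affinity (KB) from interaction studies against varying serotonin concentrations in an IP1 accumulation assay in 5-HT2A-FlpIn CHO cells. Mean of three to four experiments, each run in duplicate.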
(Time-resolved FRET reads energy transfer from a long-lived donor to a nearby acceptor.)

Experiment [6] has as its target Muscarinic acetylcholine receptor M1 (Homo sapiens) (UniProt P11229). Put plainly: Agonist activity at human mAChR1 receptor expressed in F1pIn CHO cells assessed as induction of intracellular calcium mobilization relative to acetylcholine.
For experiment [7], the target named is T1, D(2) dopamine receptor. In words: Displacement of [3H]-raclopride from human dopamine D2L receptor expressed in F1pIn CHO cells after 60 mins by scintillation counting analysis. The class given is cell-based. The method, boiled down:
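Binding in whole D2L-FlpIn CHO cells with [3H]raclopride as radioligand. Mean of three to four experiments, each run in duplicate.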

In experiment [8] the target is T1, D(2) dopamine receptor. In words: Agonist activity at human dopamine D2L receptor expressed in F1pIn CHO cells assessed as induction of ERK1/2 phosphorylation by time-course assay. The class given is cell-based.
In experiment [9] the target is T1, D(2) dopamine receptor. In words: Agonist activity at human dopamine D2L receptor expressed in F1pIn CHO cells assessed as […] forskolin-mediated cAMP accumulation incubated for 30 mins by AlphaScreen assay. It counts as functional, cell-based. The method, boiled down: (§1)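 D2L-FlpIn CHO cells. Agonist concentration–response curves were measured for cAMP signalling and for ERK1/2 phosphorylation. Mean of four to six experiments, each run in duplicate.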
(In general: Cyclic AMP is a second messenger, typically raised through Gs and lowered through Gi signalling.)

Experiment [10] has as its target T1, D(2) dopamine receptor. Put plainly: Agonist activity at human dopamine D2L receptor expressed in F1pIn CHO cells assessed as […] forskolin-mediated cAMP accumulation incubated for 30 mins by AlphaScreen assay relative to ropinirole. It counts as functional, cell-based. The method, boiled down:
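D2L-FlpIn CHO cells, cAMP signalling. Emax is given as a percentage of the maximal response to ropinirole. Mean of four to six experiments, each run in duplicate.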

For experiment [11], the target named is T1, D(2) dopamine receptor. In words: Agonist activity at human dopamine D2L receptor expressed in F1pIn CHO cells assessed as induction of ERK1/2 phosphorylation incubated for 5 mins by AlphaScreen assay relative to FBS. It counts as cell-based. The method, boiled down:
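D2L-FlpIn CHO cells, pERK1/2 assay. Emax is given as a percentage of the maximal response to FBS. Mean of four to six experiments, each run in duplicate.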

The target of experiment [12] is T1, D(2) dopamine receptor. Put plainly: Agonist activity at human dopamine D2L receptor expressed in F1pIn CHO cells assessed as induction of ERK1/2 phosphorylation incubated for 5 mins by AlphaScreen assay. It counts as cell-based. The method, boiled down: as §1

Active and inactive are the calls of the source. The rule behind the calls is not given here.

T2 sequence (P28223 whole entry): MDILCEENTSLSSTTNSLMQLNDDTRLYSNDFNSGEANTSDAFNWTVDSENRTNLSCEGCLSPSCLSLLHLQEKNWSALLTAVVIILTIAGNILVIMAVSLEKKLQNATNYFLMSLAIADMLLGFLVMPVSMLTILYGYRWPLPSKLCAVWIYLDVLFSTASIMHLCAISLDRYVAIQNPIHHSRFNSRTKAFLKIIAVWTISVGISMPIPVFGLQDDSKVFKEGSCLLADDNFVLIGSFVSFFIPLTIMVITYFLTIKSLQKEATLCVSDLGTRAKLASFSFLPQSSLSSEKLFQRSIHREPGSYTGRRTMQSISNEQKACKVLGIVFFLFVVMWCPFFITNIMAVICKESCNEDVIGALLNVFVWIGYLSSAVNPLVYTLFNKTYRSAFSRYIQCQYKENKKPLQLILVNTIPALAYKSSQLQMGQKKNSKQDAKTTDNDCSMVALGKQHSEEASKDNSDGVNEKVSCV
T1 sequence (P14416 whole entry): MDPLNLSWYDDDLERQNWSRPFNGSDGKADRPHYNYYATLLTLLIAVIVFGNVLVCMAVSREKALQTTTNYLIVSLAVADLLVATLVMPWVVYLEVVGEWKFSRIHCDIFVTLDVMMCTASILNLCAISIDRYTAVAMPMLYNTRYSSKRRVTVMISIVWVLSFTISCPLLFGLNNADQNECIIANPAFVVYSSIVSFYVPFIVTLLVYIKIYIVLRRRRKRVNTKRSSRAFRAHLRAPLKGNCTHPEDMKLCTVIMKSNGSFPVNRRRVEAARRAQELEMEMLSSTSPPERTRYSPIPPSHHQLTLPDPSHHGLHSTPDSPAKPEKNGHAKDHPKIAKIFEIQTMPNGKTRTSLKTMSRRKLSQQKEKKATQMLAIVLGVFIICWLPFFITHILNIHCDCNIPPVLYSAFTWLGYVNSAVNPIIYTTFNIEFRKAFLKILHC

Turning to `COc1ccccc1N1CCN(CCCN2C(=O)COc3ccccc32)CC1`, the figures for the antagonist equilibrium constant (Kb) (at D(2) dopamine receptor [1]; in experiment [5]) were 7.8 nM and 578 nM, respectively. In addition, the pKb at D(2) dopamine receptor [1] came out at 8.11; in experiment [5] it was 6.24. For the same compound, the pEC50 entry in [2] was “inactive”. In addition, the figures for the inhibition constant (Ki) (in experiment [3]; on D(2) dopamine receptor [7]) were 275 nM and 42.7 nM, respectively. The inhibition result on D(2) dopamine receptor [4] is “Active”. The Emax entry in experiment [6] is “inactive”.
Take `O=C1COc2ccccc2N1CCCN1CCN(c2nsc3ccccc23)CC1`: the antagonist equilibrium constant (Kb) on D(2) dopamine receptor [1] came out at 7 nM; in [5], 235 nM. Further, the values for the pKb (on D(2) dopamine receptor [1]; in experiment [5]) were 8.16 and 6.63, respectively. The Ki in experiment [3] stood at 5.8 nM; at D(2) dopamine receptor [7], 17.7 nM. Moreover, the inhibition result on D(2) dopamine receptor [4] is “Active”.
Consider `O=C1COc2ccccc2N1CCCN1CCN(c2cccc3[nH]c(=O)oc23)CC1`, for which the pEC50 entry in experiment [2] is “inactive”. At D(2) dopamine receptor [8], the result was Active. In addition, the Ki worked out at 568 nM in [3] and 1.7 nM on D(2) dopamine receptor [7]. Besides, the EC50 on D(2) dopamine receptor [9] was found to be 0.096 nM; at D(2) dopamine receptor [12], 0.64 nM. Besides, the maximal response (Emax) was 97% on D(2) dopamine receptor [10] and 26% on D(2) dopamine receptor [11]. The Kb in [5] is 1140 nM. Also, in [5], the pKb is 5.94. Also, in [6], the Emax entry is “inactive”.
On to `O=C(Cc1ccccc1)NC1CCN(CCCN2C(=O)COc3ccccc32)CC1`, for which the Kb at D(2) dopamine receptor [1] was found to be 2090 nM; in experiment [5], 1570 nM. Further, the pKb stood at 5.68 at D(2) dopamine receptor [1] and 5.8 in experiment [5]. For the same compound, the inhibition constant Ki was found to be 1040 nM in experiment [3] and 834 nM at D(2) dopamine receptor [7]. Moreover, the Emax in experiment [6] turned out to be 101%.
For the compound `O=C1COc2ccccc2N1CCCN1CCC(c2noc3cc(F)ccc23)CC1`, the Kb on D(2) dopamine receptor [1] was found to be 1.2 nM; in [5], 21.2 nM. Also, the values for the negative logarithm of the Kb (pKb) (on D(2) dopamine receptor [1]; in [5]) were 8.91 and 7.67, respectively. The pEC50 result in experiment [2] was “inactive”. Also, the values for the Ki (in experiment [3]; on D(2) dopamine receptor [7]) were 2.7 nM and 3.2 nM, respectively. In addition, at D(2) dopamine receptor [4], the inhibition result is “Active”. For the same compound, the Emax result in experiment [6] was “inactive”.
In the case of `O=C1COc2ccccc2N1CCCN1CCN(c2cccc(Cl)c2Cl)CC1`, the antagonist equilibrium constant (Kb) came to 99 nM at D(2) dopamine receptor [1] and 1860 nM in experiment [5]. Also, the results for the negative-log Kb (pKb) (at D(2) dopamine receptor [1]; in [5]) were 7 and 5.73, respectively. Further, the pEC50 result in experiment [2] is “inactive”. Moreover, the inhibitory constant (Ki) in experiment [3] worked out at 75.8 nM; at D(2) dopamine receptor [7], 273 nM. For the same compound, the inhibition entry at D(2) dopamine receptor [4] is “Active”. Further, the Emax result in experiment [6] is “inactive”.
